From ChEMBL document CHEMBL1765074, “Synthesis, evaluation and structural studies of antiproliferative tubulin-targeting azetidin-2-ones” (Bioorg Med Chem, 2011) come the findings set out here.

SMILES strings stand for the structures.

The term IC50 denotes the concentration that inhibits the measured activity by half. Read a high IC50 as weaker potency.

One experiment relates to MCF7. Put plainly: Antiproliferative activity against human MCF7 cells by MTT assay. Type of experiment: functional, cell-based. The essentials:
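MCF-7 cells grown in Eagle's MEM with 10% FBS, 2 mM L-glutamine, penicillin/streptomycin and 1% non-essential amino acids. Seeded at 2.5×10^4 cells/mL, left 24 h at 37°C, then treated 72 h across 1 nM–100 μM from ethanol stocks (vehicle 1% v/v). MTT at 1 mg/mL final for 2 h in darkness, DMSO solubilisation, absorbance read. IC50 is the mean of at least three experiments in triplicate.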
A general note: Tetrazolium dyes change colour on reduction, which living cells bring about.

A further experiment relates to MDA-MB-231. Put plainly: Antiproliferative activity against human MDA-MB-231 cells by MTT assay. The class given is functional, cell-based. An outline of the steps: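 MDA-MB-231 cells in DMEM with 10% FBS, 2 mM L-glutamine and penicillin/streptomycin were seeded at 2.5×10^4 cells/mL and held 24 h at 37°C. They then got ethanol-stock compound over 1 nM–100 μM (vehicle 1% v/v ethanol) for 72 h. MTT at 1 mg/mL final was added for 2 h in the dark, then DMSO for 20 min before absorbance. Untreated = 100% viability. IC50 is the mean ± S.E.M. of ≥3 triplicate experiments.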

In the experiment with MCF7, `COc1ccc([C@@H]2[C@@H](C(O)c3cccs3)C(=O)N2c2cc(OC)c(OC)c(OC)c2)cc1` (some centres undefined) displayed a 50% inhibitory concentration (IC50) of 1200 nM.

`COc1ccc([C@H]2N(c3cc(OC)c(OC)c(OC)c3)C(=O)C2(c2ccccc2)c2ccccc2)cc1` (mixture of isomers) registered an IC50 with MCF7 of 43200 nM.

`COc1ccc(C2/C(=C/c3ccc(C)s3)C(=O)N2c2cc(OC)c(OC)c(OC)c2)cc1` (centres undefined) registered an IC50 with MCF7 of 580 nM.

Consider `COc1ccc([C@@H]2[C@@H](c3cccs3)C(=O)N2c2cc(OC)c(OC)c(OC)c2)cc1N`, for which the IC50 in the experiment with MCF7 came to 42 nM; in the experiment with MDA-MB-231 it was 110 nM.

In the case of `COc1ccc([C@@H]2C(Cc3cccs3)C(=O)N2c2cc(OC)c(OC)c(OC)c2)cc1` (mixture of isomers), the IC50 in the experiment with MCF7 stood at 1640 nM.

`COc1ccc([C@H]2N(c3cc(OC)c(OC)c(OC)c3)C(=O)C2(C)c2ccccc2)cc1` (mixture of isomers): half-maximal inhibition in the experiment on MCF7 (IC50) required 43500 nM.

In the case of `COc1ccc([C@@H]2C(c3ccc4ccccc4c3)C(=O)N2c2cc(OC)c(OC)c(OC)c2)cc1` (mixture of isomers), in the experiment on MCF7, the IC50 was found to be 2500 nM.

As to `COc1cc(N2C(=O)[C@H](c3cccs3)[C@H]2c2ccc3ccccc3c2)cc(OC)c1OC` (mixture of isomers), the IC50 with MCF7 is 120 nM.

Consider `COc1ccc([C@@H]2C(c3cccs3)C(=O)N2c2cc(OC)c(OC)c(OC)c2)cc1[N+](=O)[O-]` (mixture of isomers), for which, in the experiment on MCF7, the IC50 is 370 nM. This IC50 lies about 3.1-fold higher than the previous one.

Compound `COc1ccc([C@@H]2/C(=C/c3cccs3)C(=O)N2c2cc(OC)c(OC)c(OC)c2)cc1` returned an IC50 with MCF7 of 4050 nM.

In the experiment on MCF7, `COc1ccc([C@@H]2C(c3ccsc3)C(=O)N2c2cc(OC)c(OC)c(OC)c2)cc1` (mixture of isomers) registered a half-maximal inhibitory concentration (IC50) of 60 nM.

`COc1ccc([C@@H]2C(C3CCCCC3)C(=O)N2c2cc(OC)c(OC)c(OC)c2)cc1` (mixture of isomers) displayed a half-inhibitory concentration (IC50) in the experiment with MCF7 of 580 nM.

`COc1cc(N2C(=O)[C@H](c3cccs3)[C@H]2c2cccc3ccccc23)cc(OC)c1OC` (racemic) registered an IC50 in the experiment with MCF7 of 620 nM.
